Holding throughout (format): protein-complex assay
Experiment [1] has as its target Geranylgeranyl transferase type I (Homo sapiens, UniProt P49354+P53609). Put plainly: In vitro inhibition of Geranylgeranyl protein transferase I. In short, it runs like this:
(§1)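 Cell-free enzyme inhibition assay, run as previously described with modifications.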

In experiment [2] the target is Protein farnesyl/geranylgeranyl transferase (Homo sapiens) (UniProt P49354+P49356+P53609). Kind of experiment: Selectivity for Geranylgeranyl protein transferase I compared to farnesyl protein transferase.
For experiment [3], the target named is Protein farnesyltransferase (Homo sapiens, UniProt P49354+P49356). Kind of experiment: In vitro inhibition of farnesyl protein transferase. In short, it runs like this:
as §1

The term IC50 denotes the concentration at which inhibition is half-maximal. The low end stands for greater potency in that assay, the high end for weaker potency in that assay. Take `CC(C)=CCC/C(C)=C/CC/C(C)=C/CC/C(C)=C/CNC(=O)C(C)P(=O)(O)O` (stereo unspecified): the half-maximal inhibitory concentration (IC50) in experiment [1] is 0.111 µM; in experiment [3] it was > 10 µM. The Selectivity in experiment [2] is > 90.
The matching figures for `CCC(C(=O)NC/C=C(\C)CC/C=C(\C)CC/C=C(\C)CCC=C(C)C)P(=O)(O)O` (stereo unspecified): 0.566 µM, > 10 µM and > 18.
Regarding `CC(C)=CCC/C(C)=C/CC/C(C)=C/CC/C(C)=C/CNC(=O)CP(=O)(O)O`, the figures for the IC50 in experiment [1] and in experiment [3] were 0.275 µM and 5 µM, respectively. Further, the Selectivity in experiment [2] worked out at 18.
In the case of `CC(C)=CCC/C(C)=C/CC/C(C)=C/CC/C(C)=C/CONC(=O)CP(=O)(O)O`, the IC50 in experiment [1] was found to be 0.066 µM.
As to `CCC(C(=O)NOC/C=C(\C)CC/C=C(\C)CC/C=C(\C)CCC=C(C)C)P(=O)(O)O` (stereo unspecified), the results for the IC50 in experiment [1] and in experiment [3] were 0.146 µM and > 10 µM, respectively. For the same compound, the Selectivity in experiment [2] was > 68.
In the case of `CC(C)=CCC/C(C)=C/CC/C(C)=C/CC/C(C)=C/CONC(=O)C(C)P(=O)(O)O` (stereo unspecified), the IC50 was 0.151 µM in experiment [1] and > 10 µM in experiment [3]. Besides, in experiment [2], the Selectivity is > 66.

The values are drawn from ChEMBL document CHEMBL1136489 (Bioorg Med Chem Lett, 2003).
